Compound activity (PubChem BioAssay)
WT yeast gro inh: growth inhibition of WT yeast, mitochondrial fusion screen; mitochondrial fusion phenotypic screen, WT strain; inhibition, % at 10 µM; 2.1% of 190,000 active; AID 1362; in the data active means inhibition above about 58%; tested in S. cerevisiae
L major viab: Leishmania major promastigote growth inhibition. Leishmania major promastigotes, resazurin fluorescence viability. inhibition, % at 10 µM. 9% of 200,000 active. AID 1063; in the data active means inhibition above about 50%;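 further: promastigotes grown with compound for 44 hours at 28 °C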
Rad51 HR inh: Rad51 (human) homologous recombination inhibition; AID 1385; Q06609; hRad51 DNA strand exchange, fluorescence dequenching; inhibition, % at 10 µM; 0.085% of 200,000 active;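 active means inhibition above 40% at the single screening dose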;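 further: 0% = DMSO control wells and 100% = blanks with heterologous ssDNA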
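material = hRad51 filaments on single-stranded DNA | timing = filaments 15 min 37 °C, then compound 30 min | signal = FRET fluorescence dequenching, excitation 485 nm, emission 520 nm | benchmarks = control wells and blank wells on each plate | evaluation = percent inhibition relative to plate controls and blanks | compound = 10 µM final, single point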
PMI act satM6P: increases human PMI activity with near-saturating mannose 6-phosphate | activation factor at 20 µM | coupled PMI enzyme assay, resazurin fluorescence, 20 min; stronger effect = higher value; 1 = untreated enzyme, 0 = substrate-free blank | P34949 | 0.34% of 190,000 active;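 active means activation factor of 2 or more at 20 µM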
Target sequence (P34949 whole entry, looked up): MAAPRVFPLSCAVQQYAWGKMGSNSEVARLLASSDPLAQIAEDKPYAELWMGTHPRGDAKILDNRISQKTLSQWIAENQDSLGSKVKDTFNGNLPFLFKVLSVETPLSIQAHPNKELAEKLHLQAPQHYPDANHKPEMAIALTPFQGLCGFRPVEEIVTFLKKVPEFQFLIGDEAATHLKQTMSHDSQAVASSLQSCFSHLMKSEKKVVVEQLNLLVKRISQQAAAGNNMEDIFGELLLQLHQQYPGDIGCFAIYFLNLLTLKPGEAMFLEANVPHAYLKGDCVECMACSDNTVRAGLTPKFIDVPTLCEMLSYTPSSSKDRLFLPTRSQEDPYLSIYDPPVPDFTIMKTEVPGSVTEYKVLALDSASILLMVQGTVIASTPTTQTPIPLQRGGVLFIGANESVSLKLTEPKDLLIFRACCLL
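Test system: human PMI in coupled enzyme assay; Input: PMI at 15 ng/mL final; Medium: HEPES buffer, pH 7.4; Schedule: 20 min incubation at room temperature; Technique: resorufin fluorescence at Ex 544/Em 590 nm; Compound: 20 µM single dose; Probe or stimulus: Near-saturating mannose-6-phosphate, 1.0 mM.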
Calpain2 inh: calpain II (pig) inhibition | purified calpain II, fluorogenic peptide substrate, 30 min | inhibition, % at 16 µM | AID 1236 | 0.37% of 220,000 active;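 active means inhibition above about 50%, limit read from the data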
PMI activator: activators of human phosphomannose isomerase; P34949; purified human PMI, coupled resazurin fluorescence, 20 min; stronger effect = higher value; 1 = vehicle control, 0 substrate-free wells; activation factor at 20 µM; 0.005% of 190,000 active; AID 1214;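 active means activation factor of 2 or more at 20 µM, relative to plate controls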
* marks the source's active call; other numbers are inactive results; i = inactive; x = not tested or not shown. Only some compounds are listed: those with a hit (about 9.8% of all), similar ones and a draw of the others.

SMILES | WT yeast gro inh | L major viab | Rad51 HR inh | PMI act satM6P | Calpain2 inh | PMI activator
CCOC(=O)C1CCN(CC(=O)Nc2cc(C)nn2-c2nc3ccccc3s2)CC1 | 74* | 6 | x | 0.9 | -10 | 0.9
Cc1ccc(C2C3=C(CCCC3=O)Nc3c2c(C)nn3-c2ccccn2)o1 (stereo not drawn) | 11 | 22 | 4 | 0.7 | -6 | 0.9
OC(COc1ccc2c(c1)CCC2)CN1CCN(c2ccccc2F)CC1 (stereo not drawn) | -10 | 74* | 0 | 0.9 | 33 | 0.8
O=c1[nH]c(/C(Cl)=C/c2cc(Cl)ccc2O)nc2cc(Cl)ccc12 | 17 | 49 | -1 | 1 | -46 | 0.9
CCOc1ccc2c(c1)-c1c(ssc1=S)C(C)(C)N2C(=O)CSC1=NCCS1 | 15 | 96* | 12 | 1 | -16 | 1
NS(=O)(=O)c1ccc(NCc2cc(Cl)ccc2OCc2ccc(F)cc2)cc1 | 13 | 54* | -3 | 0.8 | 17 | 0.8
Cc1ccc(S(=O)(=O)c2cc3c(=O)n4ccccc4nc3n(Cc3ccco3)c2=N)cc1 | 1 | 62* | x | 1.7 | i | 1.3
Cc1cc(C(=O)N/N=C/c2c(C)nn(-c3ccccc3)c2C)n[nH]1 | x | x | -18 | x | 16 | x
CSc1ccccc1NC(=O)CN(C)CC(=O)Nc1ccccc1F | -18 | -5 | 4 | 1.1 | -13 | 1.2
COc1ccc(C(=O)/C=C/c2ccc(OC)c(O)c2)c(F)c1 | -12 | 82* | -11 | 0.4 | -7 | 0.8
COc1ccccc1N(CC(O)Cn1nc(C)cc1C)S(=O)(=O)c1ccccc1 (stereo not drawn) | 8 | 3 | x | 1.1 | -14 | 1
COc1cc2c(C)nc3c(c(C)nn3-c3ccccc3)c2cc1OC | -2 | 1 | -9 | 1 | -230 | 0.9
CC(NC(=O)/C(C#N)=C/c1ccco1)c1ccccc1 (stereo not drawn) | x | x | 13 | x | 31 | x
O=C(CN1CC[n+]2c(-c3cccs3)csc21)c1ccc(-c2ccccc2)cc1 | 69* | 30 | -3 | 1.1 | 58* | 1.1
Cc1ccc(S(=O)(=O)N=Nc2c(O)[nH]c3ccccc23)cc1C | -17 | 2 | 9 | 2.2* | -9 | 1.9
CC[N+](C)(CC)CC(O)COCC1COc2ccccc2O1 (stereo not drawn) | 12 | -4 | -12 | 0.8 | 8 | 0.8
N#C/C(=C\c1ccco1)C(=O)Nn1cnnc1 | -2 | -4 | x | 0.9 | 8 | 1
Cc1ccc(SCc2[nH]nc3c2C2(CCSCC2)C(C#N)=C(N)O3)cc1 | -10 | 6 | 0 | 0.8 | -17 | 0.8
CCC(C)n1c(SCc2ccccc2)nc2ccsc2c1=O (stereo not drawn) | 65* | 16 | -2 | 0.9 | 24 | 0.8
Cc1cccc(-n2cnc3c(sc4nc(N5CCOCC5)c5c(c43)CCCC5)c2=O)c1 | x | x | 7 | x | -47 | x
CCOC(=O)N1CCc2c(sc(NC(=O)c3ccc(Cl)s3)c2C(N)=O)C1 | 24 | 82* | 0 | 1.3 | -127 | 1.1
OC(COc1ccc2cc(Br)ccc2c1)CN1CCN(c2ccccn2)CC1 (stereo not drawn) | 32 | -1 | 11 | 1 | 4 | 1
Cc1ccc(-c2nnc(SCC(=O)NC3CCS(=O)(=O)C3)nc2-c2ccc(C)cc2)cc1 (stereo not drawn) | 22 | 78* | -1 | 0.9 | 23 | 1
COC(=O)c1ccc2c(c1)S(=O)(=O)NC(=NCc1ccco1)S2 | -1 | 96* | 4 | 1 | -19 | 1
CC1(C)CC2CC(C)(CN2/C=N/c2sc3c(c2C#N)CC(C)(C)NC3(C)C)C1 (stereo not drawn) | x | x | x | x | -19 | x
SMILES | WT yeast gro inh | L major viab | Rad51 HR inh | PMI act satM6P | Calpain2 inh | PMI activator
CCc1[nH]c(C(=O)O)c(C)c1C(=O)OC | x | x | 22 | x | -10 | x
O=C(COC(=O)c1ccc(Cl)cc1O)NCCN1C(=O)CSC1=O | x | x | 17 | x | 21 | x
Cc1ccc([N+](=O)[O-])c(OCCCN2CCCCCC2)c1 | 9 | 98* | x | 0.9 | -7 | 1
COc1cc(Cl)c(C)cc1NC(=S)NN | 7 | -10 | -2 | 1 | -10 | 0.8
O=C(NC1CCCCC1)N1CCCc2ccccc21 | -1 | 24 | -4 | 1 | 19 | 1
C=CCNCCCOc1ccc(Cl)cc1Br | 6 | 78* | 25 | 1.1 | -2 | 1.1
COC(=O)c1cc2occc2n1Cc1c(F)cccc1Cl | 6 | 4 | 11 | 0.8 | 0 | 0.8
COc1ccc(/C=C/c2nc3ccccc3n2Cc2ccccc2OC)cc1 | 75* | 65* | 3 | 1.1 | -18 | 1
COc1ccc(C[C@H]2CN3C(=NC[C@@H]3Cc3ccccc3)N2CCNC(=O)CCC2CCCCC2)cc1 | 5 | 58* | -7 | 1.1 | -15 | 0.9
N#Cc1c(-c2cccs2)cc(-c2cccnc2)nc1N | 0 | 53* | -97 | 0.9 | i | 0.9
Cc1cnc(C(=O)Nc2cccc(S(=O)(=O)N(C)C)c2)cn1 | 6 | -7 | -15 | 1 | 17 | 0.9
CCN(C(=O)c1ccc2c(Cl)c3c(nc2c1)CCC3)c1ccc(C)c(C)c1 | 94* | 20 | 0 | 0.9 | 17 | 0.9
Oc1cc2c(cc1C(c1ccc(Br)cc1)N1CCCC1)OCO2 (stereo not drawn) | 21 | 73* | 4 | 0.3 | -23 | 0.6
Cc1cccc(N2CCN(C(=O)c3ccc(Cl)c(S(=O)(=O)NCc4ccco4)c3)CC2)c1C | 74* | 42 | x | 0.9 | 3 | 0.9
C/C(=N\Nc1cc(C)nc(NCc2ccccc2)n1)c1ccc([N+](=O)[O-])cc1 | x | x | x | x | -80 | x
COc1cccc(C2C(=O)N(C3CCCCC3)CC(=O)N2Cc2ccc(F)cc2)c1 (stereo not drawn) | 4 | 53* | 7 | 1 | 16 | 1
CC(C)NC(=O)/C(C#N)=C/c1cccc(NC(=O)c2ccccc2Cl)c1 | 50 | 100* | -8 | 1 | 14 | 1
CCOC(=O)N1CCN(Cc2nc(C3CC3)no2)CC1 | -10 | 9 | x | 1.1 | 13 | 1
COc1ccc(N(CC(=O)NCCC2=CCCCC2)S(C)(=O)=O)cc1OC | -6 | 1 | -4 | 1.1 | -9 | 1
CCNc1nc(Oc2ccc(OC)cc2)cc(C(F)(F)F)n1 | 25 | -1 | 3 | 0.9 | -7 | 0.9
CC1=[N+](C)c2ccc3ccccc3c2C1(C)C | 79* | 93* | x | 0.8 | 6 | 0.2
CCN(/N=C/c1ccc(Cl)cc1)c1cc(=O)n(C)c(=O)[nH]1 | 3 | -3 | -4 | 0.7 | 26 | 0.8
